Most compounds without a hit are left out; they make up all but 1.1% or so of the library.
Bfl-1 A1 inh – inhibitors of the anti-apoptotic protein A1, read as caspase activation; MEF A1-2A-BIM cells, Caspase-Glo 3/7 luminescence, 3 h; percent of clofoctol response, vehicle zero; caspase activation, % (no concentration beside the values); 0.066% of 330,000 active;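 active = over half of replicate activation scores above 10%, or exactly half above 10 with the replicate mean above 10; inconclusive = replicate mean below 10 yet half the replicates above 10; inactive = over half of replicates below 10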
NPR1 activator – GC-A (human) enzyme activation | P16066 | HEK293 GC-A cells, cGMP TR-FRET, EC30 ANP; 0% at EC30 ANP, 100% saturating ANP | activation, % at 10 µM | 0.14% of 370,000 active | AID 1671463; in the data active = activation above about 40%
MT1-MMP act inh – inhibitors of human MT1-MMP activation. GFP/RFP ratio change, % at 20 µM. 0.061% of 360,000 active. P50281. HT1080 RFP-PRO-GFP cells, GFP/RFP ratio fluorescence, overnight; percent of plate control window, DMSO zero. AID 651647;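 active = GFP/RFP ratio change of at least 30% with cell ATP level not reduced by more than half and red fluorescence within 50% of control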
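Material – HT1080 RFP-PRO-GFP cells · Control set – DMSO wells and RFP-L50D-GFP cells · Incubation – overnight cell settling, then overnight compound exposure, 37 °C, 5% CO2 · Compound dosing – single-point 20 µM compound, 1% DMSO · Read-out – GFP/RFP fluorescence ratio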
TbMetRS inhib – Trypanosoma brucei MetRS inhibition; purified T. brucei MetRS, ATP depletion, Kinase-Glo luminescence; inhibition, % at 11.9 µM; 0.4% of 360,000 active; AID 624268;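 active = inhibition above a per-plate cutoff of the control wells' mean inhibition plus 3 SD, cut at about 5.5% in these data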;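 also: 0% = DMSO wells median and 100% = median of wells with control inhibitor compound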
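Test system – parasite MetRS enzyme · Reagent – substrates ATP, L-methionine and bulk Escherichia coli tRNA · Doses – 11.9 µM compound single dose, 0.9% DMSO · Times – 15 min enzyme-compound preincubation, 2 h reaction, 10 min detection, 25 °C · Signal – Kinase-Glo luminescence, ATP depletion format · Controls – DMSO-only wells as low control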
NPR2 activator – GC-B (human) receptor activation. P20594. HEK293-GC-B cells, CNP EC30, cGMP TR-FRET; 0% at EC30 CNP, 100% saturating CNP. activation, % at 10 µM. 0.11% of 370,000 active. AID 1920062;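 active = activation at 10 µM reaching about 35% in either raw or pattern-adjusted values, limit read from the data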
Target sequence (P20594 whole entry, looked up): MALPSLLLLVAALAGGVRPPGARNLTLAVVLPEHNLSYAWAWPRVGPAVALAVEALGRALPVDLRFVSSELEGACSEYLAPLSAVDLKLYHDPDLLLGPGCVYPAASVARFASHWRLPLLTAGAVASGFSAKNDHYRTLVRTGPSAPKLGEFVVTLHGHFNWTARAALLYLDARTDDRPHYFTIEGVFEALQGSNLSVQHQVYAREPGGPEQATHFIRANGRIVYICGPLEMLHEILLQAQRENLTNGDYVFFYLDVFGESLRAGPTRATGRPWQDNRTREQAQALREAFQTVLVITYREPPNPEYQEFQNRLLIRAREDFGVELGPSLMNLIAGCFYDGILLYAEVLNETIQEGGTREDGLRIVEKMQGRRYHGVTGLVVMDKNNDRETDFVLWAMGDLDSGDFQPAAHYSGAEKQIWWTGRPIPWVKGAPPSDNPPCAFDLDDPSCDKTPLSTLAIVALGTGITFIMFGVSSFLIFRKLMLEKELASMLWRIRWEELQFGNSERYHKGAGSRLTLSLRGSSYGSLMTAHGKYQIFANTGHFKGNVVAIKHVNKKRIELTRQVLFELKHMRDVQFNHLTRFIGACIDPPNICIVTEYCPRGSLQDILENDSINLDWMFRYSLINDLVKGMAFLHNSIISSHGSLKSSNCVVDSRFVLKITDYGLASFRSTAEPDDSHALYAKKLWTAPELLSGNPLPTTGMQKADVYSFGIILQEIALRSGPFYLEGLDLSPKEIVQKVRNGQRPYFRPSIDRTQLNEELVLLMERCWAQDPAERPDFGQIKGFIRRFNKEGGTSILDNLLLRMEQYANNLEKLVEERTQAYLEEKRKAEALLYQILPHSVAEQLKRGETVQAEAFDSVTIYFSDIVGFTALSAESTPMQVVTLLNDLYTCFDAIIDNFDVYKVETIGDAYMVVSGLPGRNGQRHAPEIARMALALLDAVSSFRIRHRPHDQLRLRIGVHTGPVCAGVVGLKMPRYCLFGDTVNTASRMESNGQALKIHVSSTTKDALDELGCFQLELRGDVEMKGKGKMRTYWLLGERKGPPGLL
SKN-1 inh – inhibitors of C. elegans SKN-1; C. elegans VP596 Pgst-4::GFP/RFP ratio, acrylamide-induced, 24 h; inhibition, % at 21.8 µM; 0.49% of 360,000 active;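 active = interference check ratio from 0.5 to 1.5 plus GFP to RFP signal ratio inhibition reaching or exceeding a fixed threshold, cut at about 30% in these data, passing the limit was not always enough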
Starred values were filed as active, the others as inactive; ? = inconclusive; . = not tested or not shown.

SMILES	Bfl-1 A1 inh	NPR1 activator	MT1-MMP act inh	TbMetRS inhib	NPR2 activator	SKN-1 inh
COC(=O)[C@]12C[C@H](CC(=O)NCCCCc3ccccc3)C(=O)N(CCc3ccc(OC)c(OC)c3)C1=C[C@H](C(C)C)O[C@@H]2C1CC1	.	-5.6	.	.	-1.6	.
CCc1nc2ccccc2n1CC(=O)N(C(C)CC)C1CCS(=O)(=O)C1 (stereo not drawn)	0.9	2.1	-2.5	0.2	5.5	46.7*
Cc1cc(C)n(-c2nnc(C)n2/N=C/c2ccccc2OCc2ccccc2Cl)n1	-0.3	-4.3	-6.9	0.5	-15.5	19.2
COc1ccc(COc2cc(-c3cccc(OC)c3)nc3ccc(NC(C)=O)cc23)cc1	0.4	54.3*	8.0	-0.4	67.5*	7.1
COCOCCn1cc(CN2CCS(=O)(=O)N(Cc3ccc(-c4ccc(Cl)cc4)cc3)C(C)C2=O)nn1 (stereo not drawn)	.	48.9*	0.5	-0.1	-3.4	-8.5
O=C(Oc1coc(CSc2ncccn2)cc1=O)c1ccc([N+](=O)[O-])cc1	.	1.5	.	.	16.1	.
O=C1CCC[C@H]2Cc3nc4cc5c(cc4cc3C[C@]23CCCN13)OCO5	.	-2.5	.	.	-7.6	.
O=C(CCc1ccccc1)N[C@H]1[C@@H](OC(=O)c2cnccn2)CCC[C@@]12C(=O)N(Cc1ccccc1)c1ccccc12	.	-3.9	.	.	-14.8	.
CCCCC(=O)N1CCN(C(=O)c2ccc3c(c2)nc(C)n3C2CCCC2)CC1	.	-1.2	.	.	-1.4	.
COC(=O)[C@]12C[C@H](CC(=O)NCc3cccc(C(F)(F)F)c3)C(=O)N(CCC3=CCCCC3)C1=C[C@H](C1CCCC1)O[C@@H]2C	.	1.2	.	.	3.8	.
COC(=O)c1ccc(-c2ccc3c(c2)[C@]2(CCC[C@@H](O)[C@@H]2NC(=O)CCc2ccccc2)C(=O)N3Cc2ccccc2)cc1	.	4.0	.	.	6.4	.
C=CCn1c(SCC(=O)c2c(N)n(C)c(=O)n(C)c2=O)nnc1-c1ccoc1C	0.3	1.8	-2.0	-0.2	-1.6	35.2*
CC(=O)O[C@H]1[C@@H](O)[C@H](O)[C@H](Oc2c(O)c(C)c3c4c2[C@@H](C)CC[C@@H]4[C@@H](C)C[C@@H]3C=C(C)C)O[C@H]1C	.	-1.7	1.4	-0.6	5.9	40.4*
O=C(Nc1ccccc1)C1=C[C@H](c2csc3ccccc23)C[C@H](OCc2ccc(CO)cc2)O1	-0.5	-1.9	7.6	-0.3	-0.7	32.2
CCN(CC)CCOC(=O)c1ccc(NC(=O)CCCN2C(=O)/C(=C\c3cccs3)SC2=S)cc1	0.1	0.1	-0.4	-0.7	2.4	38.6*
COC(=O)[C@]12C[C@H](CC(=O)N3CCC(c4ccccc4)CC3)C(=O)N(Cc3ccco3)C1=C[C@H](C1CCCC1)O[C@@H]2C	.	-6.3	.	.	-4.4	.
O=C(COc1ccccc1)Nc1ccc(-c2nnc(-c3ccco3)o2)cc1	-0.9	0.6	5.6	-1.4	4.0	18.7
COc1ccccc1-c1cc(C(F)(F)F)nc(S(=O)(=O)CCCC(=O)N2CCOCC2)n1	6.1*	70.3*	-8.4	-0.8	4.2	7.4
Cc1ccccc1Cn1cc(CN2[C@@H](CC(C)C)COc3cc(Br)ccc3S2(=O)=O)nn1	.	-0.7	.	.	-2.1	.
O=C(CSCC(=O)N1CCCCC1)Nc1nc(-c2ccc(Cl)s2)cs1	?	43.4*	-2.7	0.4	-1.6	-8.4
Nn1c(SCC(=O)NC2CCCCC2)nnc1-c1cc(-c2ccc(Cl)cc2)n[nH]1	.	20.1	.	.	-11.4	.
COCCn1c(SCC(=O)Nc2ccc(NC(C)=O)cc2)nc2c([nH]c3ccccc32)c1=O	?	-5.9	-6.2	-0.3	-3.3	-9.7
FC(F)(F)c1cc(C(F)(F)F)c2ccc(N3CCN(c4ccc(Cl)cc4)CC3)nc2n1	-0.3	1.4	5.1	0.0	6.1	12.8
Clc1cccc(/C=N/N2CCN(Cc3ccccc3)CC2)c1	1.2	3.9	10.0	-2.5	-2.5	44.1*
COc1ccc(N(CC(=O)NC2CCCCC2)C(=O)CNC(=O)c2cccs2)cc1	0.6	-2.1	-0.3	-0.1	11.0	41.0*
SMILES	Bfl-1 A1 inh	NPR1 activator	MT1-MMP act inh	TbMetRS inhib	NPR2 activator	SKN-1 inh
Clc1ccc(CSc2ncn(-c3ccccc3)n2)cc1	0.5	-6.7	-3.7	0.2	-0.3	76.5*
COc1ccc(C(=O)N2CCC(Oc3cccnc3)CC2)c(OC)c1	.	2.9	.	.	1.4	.
COc1ccc(-c2cn3cc(Cl)ccc3n2)cc1OC	-2.2	-1.1	14.0	-0.5	4.7	12.6
N#CCCn1cc(/C=C(\C#N)c2nc3ccccc3s2)c(-c2ccc(F)cc2)n1	-0.8	-1.2	.	-0.1	62.1*	-20.0
C#CCNC(=O)C[C@@H]1C(=O)N(CC=C)/C2=C/CCCCC[C@]21C(=O)OCC	.	2.1	.	.	-2.3	.
CC(C)C(=O)N1CC[C@H]2[C@H](CCCN2Cc2ccc(F)cc2)C1	.	0.3	.	.	8.8	.
COc1ccc(S[C@]2(C(=O)N3CCOCC3)CC(=O)N(c3ccc(OC)cc3)[C@@H]2c2ccc(OC)cc2)cc1	.	-7.2	.	.	-7.2	.
O=C(NCc1ccc2c(c1)OCO2)C1CCN(c2ncccn2)CC1	5.2*	4.6	9.5	-0.4	2.4	-7.9
C(=N\N1CCN(Cc2ccccc2)CC1)/c1ccccc1	0.6	0.7	0.0	-1.0	1.5	-2.1
CC(COc1ccc(C(F)(F)F)cc1)CN1CCC(C(O)(c2ccccc2)c2ccccc2)CC1 (stereo not drawn)	.	-11.2	.	.	-1.7	.
COc1ccc(-c2nnc(-c3ccc(Br)o3)o2)cc1OC	-1.7	1.3	2.0	-0.6	-5.2	35.9*
CCc1ccc(C2C3=C(CC(C)(C)CC3=O)Nc3c2c(=O)[nH]c2nc(C)nn32)cc1 (stereo not drawn)	6.1*	1.0	0.5	-0.2	-1.1	-27.9
O=C1/C(=C/c2ccccc2)CCCc2ccccc21	-5.7	-0.4	-0.5	-1.1	-6.8	46.7*
COc1ccc(C(=O)O[C@@H]2CCC[C@@]3(C(=O)N(Cc4ccccc4)c4ccccc43)[C@H]2NC(=O)CCc2ccccc2)cc1OC	.	1.4	.	.	0.0	.
CCOc1ccc(CNC2CCCCCCC2)cc1OC	12.3*	-3.2	3.5	0.8	2.5	-4.2
O=C(Nc1nccs1)c1ccc(-c2ccccc2Cl)o1	-7.1	1.5	5.0	-0.9	-4.9	52.7*
O=C1CCC(C(=O)OCC(=O)N2N=C3/C(=C\c4ccccc4)CCCC3C2c2ccccc2)N1 (stereo not drawn)	.	-10.0	0.0	-0.3	-4.2	37.2*
O=C(C1CCN(c2ncnc3c2sc2cccc(F)c23)CC1)N1CCN(Cc2ccc(F)cc2)CC1	.	6.9	.	.	0.3	.
CCCOc1ccc(-c2nnc(-c3ccco3)o2)cc1	-13.0	-4.5	4.3	-0.6	-10.9	78.6*
Cc1cc(Br)cn2c(Cc3ccccc3)c(-c3ccco3)nc12	.	32.0	-4.3	-0.4	35.3*	4.1
O=C(Nc1ccccc1C(=O)NCc1ccco1)c1ccccc1	0.3	0.1	-2.9	-0.3	2.4	-22.0

Source: PubChem (several laboratories)
